# Test results reported in ChEMBL document CHEMBL3259588, “Anti-inflammatory drimane sesquiterpene lactones from an Aspergillus species” (Bioorg Med Chem, 2014).
# Active and inactive are the calls of the source. No cut-off for these calls is given here.
# How the values were obtained:
# Assay type in all cases: cell-based
# [1] = test system: DLD-1; test: (§1) Inhibition of TNF-alpha/IFN-gamma/IL-1beta-induced human CXCL10 (972 bp) promoter activity expressed in human DLD1 cells after 24 hrs by luciferase reporter assay
# Summary of the method: (§2)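 DLD-1 in 24-well plates, switched to 0.5% FCS without antibiotics a day before lipofection (Lipofectamine 2000, 0.8 µg plasmid) with 972 bp CXCL10 promoter, NF-κB, GAS/Stat1 or ISRE luciferase reporters plus pRL-CMV. Stimulated 24 h with 10 ng/mL TNF-α, 10 ng/mL IFN-γ, 5 ng/mL IL-1β ± compound; Dual-Glo firefly/Renilla read. Stimulation-only = 100%; mean ± SEM, ≥3 experiments.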
# [2] = as §1; settings: DLD-1, 24 h; summary of the method: as §2
# [3] = target: T1, Nuclear factor NF-kappa-B complex (Homo sapiens) (UniProt Q00653+P19838+Q04206); test: Inhibition of NF-kappaB (unknown origin) expressed human DLD1 cells assessed as reduction in TNF-alpha gene expression pretreated at 13.75 uM for 1 hr by RT-PCR method relative to untreated-control; settings: DLD-1
# Summary of the method: (§3)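 DLD-1 seeded 5×10^5 cells/mL, grown 24 h, starved 16 h in 0.5% FCS, pretreated with compound 1 h, then stimulated with 10 ng/mL TNF-α, 10 ng/mL IFN-γ, 5 ng/mL IL-1β for 5 h. tnf-α, il-1β, inos mRNA by two-step qRT-PCR, Pfaffl relative quantification, normalised to gapdh; stimulated-untreated control = 100%. Mean ± SEM, three independent experiments.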
# [4] = test system: DLD-1; test: Inhibition of TNF-alpha/IFN-gamma/IL-1beta-induced human CXCL10 (972 bp) promoter activity expressed in human DLD1 cells assessed as reduction in TNF-alpha expression pretreated at 27.5 uM for 1 hr prior to 16 hrs cytokine challenge by proteome profiling method relative to untreated-control
# Summary of the method: (§4)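 DLD-1 starved 16 h in 0.5% FCS, seeded 5×10^6 cells/mL, pretreated 1 h with compound, then stimulated 16 h with 10 ng/mL TNF-α, 10 ng/mL IFN-γ, 5 ng/mL IL-1β. Supernatant cytokines/chemokines detected on Human Cytokine Array Panel A antibody array.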
# [5] = test system: DLD-1; test: Inhibition of TNF-alpha/IFN-gamma/IL-1beta-induced human CXCL10 (972 bp) promoter activity expressed in human DLD1 cells assessed as reduction in IL1-beta expression pretreated at 27.5 uM for 1 hr prior to 16 hrs cytokine challenge by proteome profiling method relative to untreated-control; summary of the method: as §4
# [6] = test system: DLD-1; test: Inhibition of TNF-alpha/IFN-gamma/IL-1beta-induced human CXCL10 (972 bp) promoter activity expressed in human DLD1 cells assessed as reduction in CXCL10 expression pretreated at 131.5 uM for 1 hr prior to 16 hrs cytokine challenge by proteome profiling method relative to untreated-control; summary of the method: as §4
# [7] = Cytotoxicity against human DLD1 cells up to 50 uM after 48 hrs by XTT assay; settings: dld-1, 48 h
# Summary of the method: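 DLD-1 cells (RPMI 1640, 25 mM HEPES, 10% FCS, 37 °C, 5% CO2) exposed to compound for 48 h; viability read as XTT reduction to coloured formazan.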
# [8] = test system: DLD-1; test: Inhibition of TNF-alpha/IFN-gamma/IL-1beta-induced human CXCL10 (972 bp) promoter activity expressed in human DLD1 cells assessed as reduction in IL-27 expression pretreated at 27.5 uM for 1 hr prior to 16 hrs cytokine challenge by proteome profiling method relative to untreated-control; summary of the method: as §4
# [9] = test system: DLD-1; test: Inhibition of TNF-alpha/IFN-gamma/IL-1beta-induced human CXCL10 (972 bp) promoter activity expressed in human DLD1 cells assessed as reduction in CXCL10 expression pretreated at 27.5 uM for 1 hr prior to 16 hrs cytokine challenge by proteome profiling method relative to untreated-control; summary of the method: as §4
# [10] = test system: DLD-1; test: Inhibition of TNF-alpha/IFN-gamma/IL-1beta-induced human CXCL10 (972 bp) promoter activity expressed in human DLD1 cells assessed as reduction in IL8 expression pretreated at 27.5 uM for 1 hr prior to 16 hrs cytokine challenge by proteome profiling method relative to untreated-control; summary of the method: as §4
# [11] = target: T2, Signal transducer and activator of transcription 1-alpha/beta (Homo sapiens) (UniProt P42224); test: Inhibition of Stat1 (unknown origin) expressed human DLD1 cells assessed as reduction in TNF-alpha gene expression pretreated at 13.75 uM for 1 hr by RT-PCR method relative to untreated-control; settings: DLD-1; summary of the method: as §3
# T2 sequence (whole entry): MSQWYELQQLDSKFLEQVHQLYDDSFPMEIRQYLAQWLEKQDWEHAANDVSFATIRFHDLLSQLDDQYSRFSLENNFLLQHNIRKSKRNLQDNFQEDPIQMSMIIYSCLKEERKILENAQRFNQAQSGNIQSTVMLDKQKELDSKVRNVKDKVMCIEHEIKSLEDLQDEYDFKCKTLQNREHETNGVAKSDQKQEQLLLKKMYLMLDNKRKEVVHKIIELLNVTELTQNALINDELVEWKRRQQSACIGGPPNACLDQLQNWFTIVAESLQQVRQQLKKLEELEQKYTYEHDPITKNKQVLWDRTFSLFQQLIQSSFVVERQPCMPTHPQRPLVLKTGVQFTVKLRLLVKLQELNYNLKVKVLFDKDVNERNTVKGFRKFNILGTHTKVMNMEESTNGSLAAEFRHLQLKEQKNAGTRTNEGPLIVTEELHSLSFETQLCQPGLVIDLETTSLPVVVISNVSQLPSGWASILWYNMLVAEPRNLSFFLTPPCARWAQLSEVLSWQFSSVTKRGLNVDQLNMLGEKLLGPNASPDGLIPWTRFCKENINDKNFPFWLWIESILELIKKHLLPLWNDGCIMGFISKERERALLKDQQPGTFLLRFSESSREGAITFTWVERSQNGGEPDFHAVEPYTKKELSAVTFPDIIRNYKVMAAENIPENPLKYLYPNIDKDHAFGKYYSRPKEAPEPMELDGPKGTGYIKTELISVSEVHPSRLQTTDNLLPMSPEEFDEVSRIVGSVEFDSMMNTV
# [12] = target: T1, Nuclear factor NF-kappa-B complex (Homo sapiens); test: Inhibition of NF-kappaB (unknown origin) expressed human DLD1 cells assessed as reduction in iNOS gene expression pretreated at 13.75 uM for 1 hr by RT-PCR method relative to untreated-control; settings: DLD-1; summary of the method: as §3
# [13] = test system: DLD-1; test: Inhibition of TNF-alpha/IFN-gamma/IL-1beta-induced human CXCL10 (972 bp) promoter activity expressed in human DLD1 cells assessed as reduction in CXCL1 expression pretreated at 27.5 uM for 1 hr prior to 16 hrs cytokine challenge by proteome profiling method relative to untreated-control; summary of the method: as §4
# [14] = Inhibition of TNF-alpha/IFN-gamma/IL-1beta-induced human CXCL10 (972 bp) promoter activity expressed in human DLD1 cells after 24 hrs by […]-driven luciferase reporter assay; settings: DLD-1, 24 h; summary of the method: as §2
# [15] = test system: DLD-1; test: Inhibition of TNF-alpha/IFN-gamma/IL-1beta-induced human CXCL10 (972 bp) promoter activity expressed in human DLD1 cells assessed as CXCL10 gene expression at 27.5 uM after 5 hrs by RT-PCR method relative to untreated-control
# Summary of the method: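 Cells starved 16 h (0.5% FCS), compound pretreatment 1 h, then TNF-α 10 ng/mL/IFN-γ 10 ng/mL/IL-1β 5 ng/mL for 5 h. Total RNA analysed by two-step qRT-PCR for cxcl10, gapdh-corrected (Pfaffl); induced vs uninduced and treated-induced vs untreated-induced (100%).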
# [16] = target: T2, Signal transducer and activator of transcription 1-alpha/beta (Homo sapiens); test: Inhibition of Stat1 (unknown origin) expressed human DLD1 cells assessed as reduction in IL1-beta gene expression pretreated at 13.75 uM for 1 hr by RT-PCR method relative to untreated-control; settings: DLD-1; summary of the method: as §3
# [17] = target: T1, Nuclear factor NF-kappa-B complex (Homo sapiens); test: Inhibition of NF-kappaB (unknown origin) expressed human DLD1 cells assessed as reduction in IL1-beta gene expression pretreated at 13.75 uM for 1 hr by RT-PCR method relative to untreated-control; settings: DLD-1; summary of the method: as §3
# [18] = target: T2, Signal transducer and activator of transcription 1-alpha/beta (Homo sapiens); test: Inhibition of Stat1 (unknown origin)-induced human CXCL10 (972 bp) promoter activity expressed in TNF-alpha/IFN-gamma/IL-1beta-stimulated human DLD1 cells after 24 hrs by luciferase reporter assay; settings: DLD-1; summary of the method: as §2
# [19] = target: T2, Signal transducer and activator of transcription 1-alpha/beta (Homo sapiens); test: Inhibition of Stat1 (unknown origin) expressed in human DLD1 cells assessed as reduction in iNOS gene expression pretreated at 13.75 uM for 1 hr by RT-PCR method relative to untreated-control; settings: DLD-1; summary of the method: as §3
# [20] = test system: DLD-1; test: Inhibition of TNF-alpha/IFN-gamma/IL-1beta-induced human CXCL10 (972 bp) promoter activity expressed in human DLD1 cells assessed as reduction in MIF expression pretreated at 27.5 uM for 1 hr prior to 16 hrs cytokine challenge by proteome profiling method relative to untreated-control; summary of the method: as §4
# T1 sequence (P19838 whole entry, looked up): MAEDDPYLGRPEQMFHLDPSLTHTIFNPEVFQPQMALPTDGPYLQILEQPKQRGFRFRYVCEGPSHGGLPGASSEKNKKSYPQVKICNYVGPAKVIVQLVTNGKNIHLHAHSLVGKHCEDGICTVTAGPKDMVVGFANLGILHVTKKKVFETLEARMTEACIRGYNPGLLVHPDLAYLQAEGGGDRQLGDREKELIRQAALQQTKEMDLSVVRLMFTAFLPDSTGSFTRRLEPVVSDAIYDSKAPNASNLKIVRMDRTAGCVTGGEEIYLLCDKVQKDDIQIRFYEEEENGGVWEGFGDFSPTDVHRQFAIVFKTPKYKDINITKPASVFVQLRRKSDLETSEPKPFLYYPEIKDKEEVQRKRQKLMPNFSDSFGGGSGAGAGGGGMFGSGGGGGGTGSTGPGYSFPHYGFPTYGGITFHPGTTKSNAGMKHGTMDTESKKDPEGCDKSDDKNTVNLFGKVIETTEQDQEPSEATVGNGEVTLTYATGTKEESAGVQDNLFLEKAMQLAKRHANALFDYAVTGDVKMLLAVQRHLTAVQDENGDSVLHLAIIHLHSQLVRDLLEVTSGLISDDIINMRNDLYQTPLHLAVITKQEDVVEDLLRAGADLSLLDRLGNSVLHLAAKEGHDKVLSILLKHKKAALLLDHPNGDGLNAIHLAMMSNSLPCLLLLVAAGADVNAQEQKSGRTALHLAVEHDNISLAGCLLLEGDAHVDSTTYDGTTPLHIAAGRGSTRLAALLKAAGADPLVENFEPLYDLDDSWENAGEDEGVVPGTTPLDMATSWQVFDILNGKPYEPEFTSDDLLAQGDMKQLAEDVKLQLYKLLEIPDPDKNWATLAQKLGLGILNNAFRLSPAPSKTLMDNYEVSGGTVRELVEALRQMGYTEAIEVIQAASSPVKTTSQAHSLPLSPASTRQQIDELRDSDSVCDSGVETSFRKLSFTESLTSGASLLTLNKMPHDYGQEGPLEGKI
# T1 sequence (Q00653 whole entry, looked up): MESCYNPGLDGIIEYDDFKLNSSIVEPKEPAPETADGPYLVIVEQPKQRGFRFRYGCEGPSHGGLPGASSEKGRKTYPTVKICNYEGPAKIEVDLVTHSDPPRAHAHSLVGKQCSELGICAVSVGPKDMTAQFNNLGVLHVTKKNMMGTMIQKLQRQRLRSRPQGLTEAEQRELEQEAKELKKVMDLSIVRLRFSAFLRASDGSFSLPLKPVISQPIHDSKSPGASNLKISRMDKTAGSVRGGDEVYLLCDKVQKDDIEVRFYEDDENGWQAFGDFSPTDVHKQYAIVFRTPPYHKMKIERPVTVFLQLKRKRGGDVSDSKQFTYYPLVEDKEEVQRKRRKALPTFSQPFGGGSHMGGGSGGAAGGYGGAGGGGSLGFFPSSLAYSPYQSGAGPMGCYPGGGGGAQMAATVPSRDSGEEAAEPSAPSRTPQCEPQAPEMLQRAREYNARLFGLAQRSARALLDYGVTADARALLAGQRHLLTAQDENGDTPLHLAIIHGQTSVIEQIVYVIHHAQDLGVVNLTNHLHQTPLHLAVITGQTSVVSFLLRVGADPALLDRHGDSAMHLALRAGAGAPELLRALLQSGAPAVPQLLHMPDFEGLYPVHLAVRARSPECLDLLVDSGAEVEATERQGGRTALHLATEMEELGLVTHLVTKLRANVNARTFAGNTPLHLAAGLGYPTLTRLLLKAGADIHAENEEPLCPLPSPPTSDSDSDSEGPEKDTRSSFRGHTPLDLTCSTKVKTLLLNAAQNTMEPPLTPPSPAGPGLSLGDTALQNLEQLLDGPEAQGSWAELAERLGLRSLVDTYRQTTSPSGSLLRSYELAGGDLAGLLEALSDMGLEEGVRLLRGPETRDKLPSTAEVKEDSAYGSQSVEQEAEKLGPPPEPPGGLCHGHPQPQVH
# T1 sequence (Q04206 whole entry, looked up): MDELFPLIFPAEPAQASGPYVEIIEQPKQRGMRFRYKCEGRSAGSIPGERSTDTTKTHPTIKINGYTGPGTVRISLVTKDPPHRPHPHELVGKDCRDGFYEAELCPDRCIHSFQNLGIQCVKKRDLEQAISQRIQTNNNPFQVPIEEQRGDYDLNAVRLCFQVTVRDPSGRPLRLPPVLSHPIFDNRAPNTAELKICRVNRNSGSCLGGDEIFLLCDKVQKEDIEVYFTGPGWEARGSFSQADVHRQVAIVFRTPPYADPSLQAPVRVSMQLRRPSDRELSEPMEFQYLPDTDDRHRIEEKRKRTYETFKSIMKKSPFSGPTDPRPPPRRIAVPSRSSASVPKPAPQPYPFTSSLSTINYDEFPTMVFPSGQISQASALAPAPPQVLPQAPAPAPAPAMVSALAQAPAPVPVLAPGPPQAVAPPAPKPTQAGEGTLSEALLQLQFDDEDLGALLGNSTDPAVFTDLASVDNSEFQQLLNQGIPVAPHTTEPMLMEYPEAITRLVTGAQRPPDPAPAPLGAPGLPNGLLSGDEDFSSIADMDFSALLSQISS
compound,measurement,setting,value
CCCCCC(=O)O[C@@H]1C=C2COC(=O)C2(O)[C@@]2(C)CCCC(C)(C)[C@H]12 (stereo not given in full),inhibition,[1],Dose-dependent effect
same,IC50,[2],12.4 µM
same,inhibition,[3],Active
same,inhibition,[4],Active
same,inhibition,[5],Active
same,inhibition,[6],Active
same,Activity,[7],Non-toxic
same,inhibition,[8],Active
same,inhibition,[9],Active
same,inhibition,[10],Active
same,inhibition,[11],Active
same,inhibition,[12],Active
same,inhibition,[13],Active
same,IC50,[14],14.3 µM
same,inhibition,[15],Active
same,inhibition,[16],Active
same,inhibition,[17],Active
same,inhibition,[18],Dose-dependent effect
same,inhibition,[19],Active
same,inhibition,[20],Active
